The IC50 is the concentration that inhibits the measured activity by half. Higher therefore signals weaker potency in that assay. The term inhibition denotes how much of the control response was suppressed. Read a low inhibition as little suppression. As a reminder, the inhibition in vivo is how much of the control response was suppressed.

For experiment [1], the target named is T1, Angiopoietin-1 receptor (Homo sapiens, UniProt Q02763). The experiment can be described thus: Inhibition of Tie2.
T1 sequence (Q02763 whole entry): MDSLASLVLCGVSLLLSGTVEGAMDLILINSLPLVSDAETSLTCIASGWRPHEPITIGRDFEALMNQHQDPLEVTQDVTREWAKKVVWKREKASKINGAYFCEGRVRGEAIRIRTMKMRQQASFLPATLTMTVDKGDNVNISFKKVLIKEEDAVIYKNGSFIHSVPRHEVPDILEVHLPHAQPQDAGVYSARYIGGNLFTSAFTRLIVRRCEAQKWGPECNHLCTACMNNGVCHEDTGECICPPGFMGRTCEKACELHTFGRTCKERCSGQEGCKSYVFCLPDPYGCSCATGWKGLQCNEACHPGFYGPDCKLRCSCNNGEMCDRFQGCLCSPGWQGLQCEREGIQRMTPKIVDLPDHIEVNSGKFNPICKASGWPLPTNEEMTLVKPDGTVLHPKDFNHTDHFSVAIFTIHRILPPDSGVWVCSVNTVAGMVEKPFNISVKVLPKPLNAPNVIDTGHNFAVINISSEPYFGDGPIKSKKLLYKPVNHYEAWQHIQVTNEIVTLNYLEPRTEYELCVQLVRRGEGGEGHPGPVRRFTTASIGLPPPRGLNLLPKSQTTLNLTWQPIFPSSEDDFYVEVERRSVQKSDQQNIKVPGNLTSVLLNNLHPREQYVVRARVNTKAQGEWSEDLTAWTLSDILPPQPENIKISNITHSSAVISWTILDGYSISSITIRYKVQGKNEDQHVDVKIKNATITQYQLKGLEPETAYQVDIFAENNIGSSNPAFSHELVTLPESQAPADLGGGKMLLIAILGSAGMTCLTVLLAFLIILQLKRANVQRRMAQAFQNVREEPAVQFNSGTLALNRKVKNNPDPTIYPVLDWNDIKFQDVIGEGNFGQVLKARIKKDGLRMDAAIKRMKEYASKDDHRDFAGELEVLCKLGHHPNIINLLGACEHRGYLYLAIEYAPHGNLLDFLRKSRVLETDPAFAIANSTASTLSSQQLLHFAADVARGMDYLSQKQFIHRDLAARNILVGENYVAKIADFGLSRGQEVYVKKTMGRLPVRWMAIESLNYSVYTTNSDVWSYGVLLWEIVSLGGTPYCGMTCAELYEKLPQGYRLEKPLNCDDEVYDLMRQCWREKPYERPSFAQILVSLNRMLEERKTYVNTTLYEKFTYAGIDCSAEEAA
For experiment [2], the target named is T1, Angiopoietin-1 receptor. The experiment can be described thus: Inhibition of Tie2 at 10 uM.
The subject of experiment [3] is Mus musculus. The experiment can be described thus: Inhibition of bFGF-stimulated angiogenesis in Matrigel mouse model at 25 mg/kg, po after 6 days. Format: functional. Conditions: 144 h. Put shortly: (§1)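 Mice bear Matrigel plugs in which angiogenesis is driven by bFGF; compound given as two doses. Control groups are untreated bFGF mice and mice without bFGF. Animals are killed after 6 days, and the heme content of the Matrigel plug is measured as the angiogenesis read-out.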

Experiment [4] deals with Mus musculus. The experiment can be described thus: Inhibition of bFGF-stimulated angiogenesis in Matrigel mouse model at 50 mg/kg, po after 6 days. Format: functional. Conditions: 144 h. In outline: as §1
A short description of experiment [5]: Inhibition of GSK3. Also on record: species or system Homo sapiens.
In experiment [6] the target is RAC-alpha serine/threonine-protein kinase (Homo sapiens, UniProt P31749). The experiment can be described thus: Inhibition of AKT1.
RAC-alpha serine/threonine-protein kinase, sequence (P31749 whole entry): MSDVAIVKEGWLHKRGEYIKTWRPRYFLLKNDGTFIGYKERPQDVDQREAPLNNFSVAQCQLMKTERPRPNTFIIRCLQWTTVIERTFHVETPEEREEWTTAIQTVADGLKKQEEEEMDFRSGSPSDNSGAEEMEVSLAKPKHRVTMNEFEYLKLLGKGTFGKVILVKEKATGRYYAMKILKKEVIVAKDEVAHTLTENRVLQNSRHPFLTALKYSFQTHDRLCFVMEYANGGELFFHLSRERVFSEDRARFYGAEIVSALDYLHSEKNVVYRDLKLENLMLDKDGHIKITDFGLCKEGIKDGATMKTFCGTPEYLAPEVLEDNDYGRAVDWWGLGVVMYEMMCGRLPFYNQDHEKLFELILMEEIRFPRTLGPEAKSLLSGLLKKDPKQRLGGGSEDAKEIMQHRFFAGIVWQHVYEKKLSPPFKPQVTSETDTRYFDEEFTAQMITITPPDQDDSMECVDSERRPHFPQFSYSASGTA
The target in experiment [7] is Insulin-like growth factor 1 receptor (Homo sapiens, UniProt P08069). The experiment can be described thus: Inhibition of IGFR1.
Another experiment addresses Insulin receptor (Homo sapiens, UniProt P06213). The experiment can be described thus: Inhibition of INSR.
Experiment [8] deals with T2, Receptor-type tyrosine-protein kinase FLT3 (Homo sapiens, UniProt P36888).
T2 sequence (P36888 whole entry): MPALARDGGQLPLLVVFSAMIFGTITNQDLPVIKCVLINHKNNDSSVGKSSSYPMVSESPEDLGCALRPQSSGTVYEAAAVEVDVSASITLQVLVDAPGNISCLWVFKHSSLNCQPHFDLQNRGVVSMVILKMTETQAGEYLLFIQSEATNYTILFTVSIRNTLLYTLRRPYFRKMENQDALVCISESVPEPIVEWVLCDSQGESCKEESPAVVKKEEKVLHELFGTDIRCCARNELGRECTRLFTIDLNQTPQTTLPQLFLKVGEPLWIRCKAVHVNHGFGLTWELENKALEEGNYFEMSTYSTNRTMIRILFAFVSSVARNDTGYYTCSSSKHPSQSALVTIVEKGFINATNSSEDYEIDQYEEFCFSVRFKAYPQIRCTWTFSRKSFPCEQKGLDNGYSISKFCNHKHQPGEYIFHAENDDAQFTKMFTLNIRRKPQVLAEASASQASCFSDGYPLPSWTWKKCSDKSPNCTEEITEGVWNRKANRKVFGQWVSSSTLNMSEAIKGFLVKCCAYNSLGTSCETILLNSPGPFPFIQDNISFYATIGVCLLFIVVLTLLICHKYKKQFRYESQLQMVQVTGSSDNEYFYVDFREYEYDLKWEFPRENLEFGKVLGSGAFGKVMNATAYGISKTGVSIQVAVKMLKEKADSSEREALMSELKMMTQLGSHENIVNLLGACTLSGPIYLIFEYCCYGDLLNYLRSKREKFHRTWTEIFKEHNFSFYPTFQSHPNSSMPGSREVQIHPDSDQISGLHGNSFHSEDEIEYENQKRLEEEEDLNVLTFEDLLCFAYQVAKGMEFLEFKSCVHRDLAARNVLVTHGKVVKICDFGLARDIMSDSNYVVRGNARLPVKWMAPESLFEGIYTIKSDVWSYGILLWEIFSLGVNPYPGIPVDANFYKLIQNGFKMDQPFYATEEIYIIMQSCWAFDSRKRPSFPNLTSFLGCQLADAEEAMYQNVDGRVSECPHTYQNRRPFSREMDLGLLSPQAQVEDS
The experiment can be described thus: Inhibition of FLT3.

The target of experiment [9] is Mast/stem cell growth factor receptor Kit (Homo sapiens, UniProt P10721). The experiment can be described thus: Inhibition of KIT.
For experiment [10], the target named is Platelet-derived growth factor receptor alpha (Homo sapiens, UniProt P16234). The experiment can be described thus: Inhibition of PDGFRalpha.
In experiment [11] the target is Platelet-derived growth factor receptor beta (Homo sapiens, UniProt P09619). The experiment can be described thus: Inhibition of PDGFRbeta.
In experiment [12] the target is Vascular endothelial growth factor receptor 2 (Homo sapiens, UniProt P35968). The experiment can be described thus: Inhibition of VEGFR2.
Experiment [13] concerns the target Fibroblast growth factor receptor 1 (Homo sapiens, UniProt P11362). The experiment can be described thus: Inhibition of FGFR1.
Experiment [14] concerns the target Hepatocyte growth factor receptor (Homo sapiens, UniProt P08581). The experiment can be described thus: Inhibition of MET.
Experiment [15] concerns the target Tyrosine-protein kinase ABL1 (Homo sapiens, UniProt P00519). The experiment can be described thus: Inhibition of Abl kinase.
For experiment [16], the target named is Protein kinase C beta type (Homo sapiens, UniProt P05771). The experiment can be described thus: Inhibition of PKCbeta1.
Protein kinase C beta type, sequence (P05771 whole entry): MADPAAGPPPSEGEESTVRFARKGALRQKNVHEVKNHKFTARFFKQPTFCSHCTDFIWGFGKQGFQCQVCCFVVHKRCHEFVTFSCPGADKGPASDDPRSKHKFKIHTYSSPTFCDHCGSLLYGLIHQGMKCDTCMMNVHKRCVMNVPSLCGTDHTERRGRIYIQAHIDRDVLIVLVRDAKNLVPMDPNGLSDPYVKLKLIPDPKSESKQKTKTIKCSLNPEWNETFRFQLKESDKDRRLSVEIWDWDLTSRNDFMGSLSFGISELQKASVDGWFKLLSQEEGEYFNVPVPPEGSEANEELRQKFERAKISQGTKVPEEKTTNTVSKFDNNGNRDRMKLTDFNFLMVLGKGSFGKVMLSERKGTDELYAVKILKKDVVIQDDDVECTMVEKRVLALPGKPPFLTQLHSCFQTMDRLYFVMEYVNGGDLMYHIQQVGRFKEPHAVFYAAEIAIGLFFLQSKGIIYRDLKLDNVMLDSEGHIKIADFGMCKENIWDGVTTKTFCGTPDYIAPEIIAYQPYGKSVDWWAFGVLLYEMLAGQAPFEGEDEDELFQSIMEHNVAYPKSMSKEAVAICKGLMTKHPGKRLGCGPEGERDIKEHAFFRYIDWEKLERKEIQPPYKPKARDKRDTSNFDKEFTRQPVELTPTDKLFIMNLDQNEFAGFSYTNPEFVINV
A further experiment has as its target MAP kinase p38 (Homo sapiens, UniProt O15264+Q15759+Q16539+P53778). The experiment can be described thus: Inhibition of mitogen-activated protein kinase p38. Format: protein assay.
The target in experiment [17] is Cyclin-dependent kinase 2 (Homo sapiens, UniProt P24941). The experiment can be described thus: Inhibition of CDK2.
The target of a further experiment is T3, TGF-beta receptor type-1 (Homo sapiens, UniProt P36897).
T3 sequence (P36897 whole entry): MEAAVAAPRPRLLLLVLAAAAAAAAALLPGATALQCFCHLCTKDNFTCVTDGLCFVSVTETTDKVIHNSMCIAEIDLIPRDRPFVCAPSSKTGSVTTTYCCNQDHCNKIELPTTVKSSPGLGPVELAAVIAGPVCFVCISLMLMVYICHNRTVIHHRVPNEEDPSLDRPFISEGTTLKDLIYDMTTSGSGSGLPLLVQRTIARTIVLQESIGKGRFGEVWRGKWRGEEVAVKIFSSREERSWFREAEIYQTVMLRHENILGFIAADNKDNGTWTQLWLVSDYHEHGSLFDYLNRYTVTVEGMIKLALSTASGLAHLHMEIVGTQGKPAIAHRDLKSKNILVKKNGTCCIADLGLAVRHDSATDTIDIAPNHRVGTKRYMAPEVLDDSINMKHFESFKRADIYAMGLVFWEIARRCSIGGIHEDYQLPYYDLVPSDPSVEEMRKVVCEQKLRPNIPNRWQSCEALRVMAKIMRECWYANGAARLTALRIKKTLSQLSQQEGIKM

Experiment [18] has as its target Macrophage colony-stimulating factor 1 receptor (Homo sapiens, UniProt P07333).

Hepatocyte growth factor receptor, sequence (P08581 whole entry): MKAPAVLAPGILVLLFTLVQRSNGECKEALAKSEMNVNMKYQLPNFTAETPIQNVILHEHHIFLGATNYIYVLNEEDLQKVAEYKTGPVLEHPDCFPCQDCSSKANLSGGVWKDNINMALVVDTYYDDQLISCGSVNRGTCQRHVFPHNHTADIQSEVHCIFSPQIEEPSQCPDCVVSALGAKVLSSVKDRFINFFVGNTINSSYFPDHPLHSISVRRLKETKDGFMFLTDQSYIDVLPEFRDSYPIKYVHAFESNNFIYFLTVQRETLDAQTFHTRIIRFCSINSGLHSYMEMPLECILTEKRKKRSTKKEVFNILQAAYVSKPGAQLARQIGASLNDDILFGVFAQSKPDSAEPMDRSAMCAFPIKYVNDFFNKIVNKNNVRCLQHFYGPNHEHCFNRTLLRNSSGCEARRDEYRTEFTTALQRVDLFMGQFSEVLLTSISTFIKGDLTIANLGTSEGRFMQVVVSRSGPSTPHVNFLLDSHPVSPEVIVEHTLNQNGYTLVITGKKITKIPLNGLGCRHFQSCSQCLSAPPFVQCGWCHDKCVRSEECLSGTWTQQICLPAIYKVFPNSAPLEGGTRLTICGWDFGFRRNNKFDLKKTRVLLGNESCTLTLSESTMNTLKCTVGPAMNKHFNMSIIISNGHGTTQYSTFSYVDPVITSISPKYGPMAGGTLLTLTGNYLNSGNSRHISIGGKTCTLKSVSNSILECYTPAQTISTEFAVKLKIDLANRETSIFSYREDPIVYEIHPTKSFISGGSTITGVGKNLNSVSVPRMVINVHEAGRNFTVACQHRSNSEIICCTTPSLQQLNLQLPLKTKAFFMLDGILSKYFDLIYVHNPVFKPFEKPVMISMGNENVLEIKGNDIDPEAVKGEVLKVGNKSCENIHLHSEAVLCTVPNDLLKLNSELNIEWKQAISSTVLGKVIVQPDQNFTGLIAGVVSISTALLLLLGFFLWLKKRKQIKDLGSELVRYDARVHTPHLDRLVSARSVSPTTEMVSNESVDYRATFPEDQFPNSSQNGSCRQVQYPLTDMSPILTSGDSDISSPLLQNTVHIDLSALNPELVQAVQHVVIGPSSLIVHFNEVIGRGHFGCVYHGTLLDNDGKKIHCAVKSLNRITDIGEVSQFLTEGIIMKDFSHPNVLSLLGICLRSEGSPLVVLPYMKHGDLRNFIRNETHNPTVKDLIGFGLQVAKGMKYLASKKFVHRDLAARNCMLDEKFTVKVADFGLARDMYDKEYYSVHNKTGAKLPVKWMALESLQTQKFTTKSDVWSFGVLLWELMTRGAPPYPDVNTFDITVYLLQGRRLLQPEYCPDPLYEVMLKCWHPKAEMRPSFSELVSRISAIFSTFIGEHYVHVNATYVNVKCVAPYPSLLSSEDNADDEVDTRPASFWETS
Insulin receptor, sequence (P06213 28-758 limits assumed): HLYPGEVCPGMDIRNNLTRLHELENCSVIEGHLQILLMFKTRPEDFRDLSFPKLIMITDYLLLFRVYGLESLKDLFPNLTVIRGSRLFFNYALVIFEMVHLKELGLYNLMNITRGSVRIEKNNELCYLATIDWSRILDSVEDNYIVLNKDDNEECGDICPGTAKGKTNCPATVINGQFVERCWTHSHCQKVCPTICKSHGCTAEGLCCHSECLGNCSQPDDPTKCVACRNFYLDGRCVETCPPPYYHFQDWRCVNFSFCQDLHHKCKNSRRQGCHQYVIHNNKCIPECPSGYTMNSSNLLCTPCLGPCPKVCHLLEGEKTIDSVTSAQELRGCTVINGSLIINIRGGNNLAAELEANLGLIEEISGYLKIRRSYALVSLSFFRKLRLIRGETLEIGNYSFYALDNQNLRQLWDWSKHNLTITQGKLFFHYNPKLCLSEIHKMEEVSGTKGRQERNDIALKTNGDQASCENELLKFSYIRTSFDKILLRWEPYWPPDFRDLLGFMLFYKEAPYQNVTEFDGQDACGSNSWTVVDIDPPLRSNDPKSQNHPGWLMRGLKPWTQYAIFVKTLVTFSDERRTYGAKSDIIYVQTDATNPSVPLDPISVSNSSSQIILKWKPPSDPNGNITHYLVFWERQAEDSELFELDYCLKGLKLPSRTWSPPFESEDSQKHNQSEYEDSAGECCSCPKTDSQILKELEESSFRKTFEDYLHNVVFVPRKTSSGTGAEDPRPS
Insulin receptor, sequence (P06213 763-1382 limits assumed): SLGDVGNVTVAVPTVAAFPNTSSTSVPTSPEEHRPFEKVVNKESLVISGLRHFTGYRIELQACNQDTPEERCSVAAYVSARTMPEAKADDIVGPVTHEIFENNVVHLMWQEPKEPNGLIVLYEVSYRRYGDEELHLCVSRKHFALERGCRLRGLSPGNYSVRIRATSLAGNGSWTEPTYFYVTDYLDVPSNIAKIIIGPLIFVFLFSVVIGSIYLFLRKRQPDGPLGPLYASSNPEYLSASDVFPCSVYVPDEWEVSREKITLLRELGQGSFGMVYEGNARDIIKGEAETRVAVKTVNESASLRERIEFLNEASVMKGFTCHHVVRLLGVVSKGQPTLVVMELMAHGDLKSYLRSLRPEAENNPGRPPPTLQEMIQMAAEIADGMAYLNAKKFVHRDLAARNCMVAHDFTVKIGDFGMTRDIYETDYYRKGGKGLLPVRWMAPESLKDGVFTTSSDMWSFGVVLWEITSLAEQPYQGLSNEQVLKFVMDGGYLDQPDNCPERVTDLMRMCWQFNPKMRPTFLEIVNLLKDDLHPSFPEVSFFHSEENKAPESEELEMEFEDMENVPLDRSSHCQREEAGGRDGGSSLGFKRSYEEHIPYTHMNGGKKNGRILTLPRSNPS

For `COc1ccc2cc(-c3nc(-c4ccc(S(C)(=O)=O)cc4)[nH]c3-c3ccncc3)ccc2c1`, on Angiopoietin-1 receptor [1], the IC50 was 250 nM.
Regarding `COc1ccc2cc(-c3nc(-c4ccccc4)[nH]c3-c3ccncc3)ccc2c1`, at Angiopoietin-1 receptor [2], the inhibition came to 60%.
Consider `COc1ccc2cc(-c3nc(-c4ccccc4F)[nH]c3-c3ccncc3)ccc2c1`, for which it took 1600 nM to reach half-maximal inhibition against Angiopoietin-1 receptor [1] (IC50).
On to `COc1ccc2cc(-c3[nH]c(-c4ccc(SC)cc4C)nc3-c3ccncc3)ccc2c1`, for which the IC50 at Angiopoietin-1 receptor [1] amounted to 1300 nM.
Still for that read-out and setting: under `COc1ccc2cc(-c3[nH]c(-c4ccc(S(C)(=O)=O)cc4C)nc3-c3ccncc3)ccc2c1` stands 40 nM.
As to `COc1ccc2cc(-c3[nH]c(-c4c(Cl)cccc4Cl)nc3-c3ccncc3)ccc2c1`, half-maximal inhibition against Angiopoietin-1 receptor [1] (IC50) required 78 nM.
The same measure, in the same setting: the same measure for `COc1ccc2cc(-c3[nH]c(-c4ccc([S+](C)[O-])cc4Cl)nc3-c3ccncc3)ccc2c1` (stereo not given): 51 nM; for `COc1ccc2cc(-c3[nH]c(-c4ccccc4Br)nc3-c3ccncc3)ccc2c1`: 82 nM; for `COc1ccc2cc(-c3nc(-c4ccc([S@@+](C)[O-])cc4C)[nH]c3-c3ccncc3)ccc2c1`: 22 nM.
Still for that read-out and setting: under `COc1ccc2cc(-c3[nH]c(-c4ccc(S(C)(=O)=O)cc4Cl)nc3-c3ccncc3)ccc2c1` stands 59 nM; under `COc1ccc2cc(-c3[nH]c(-c4ccccc4C)nc3-c3ccncc3)ccc2c1`, 387 nM; under `COc1ccc2cc(-c3c(-c4ccncc4)nc(-c4ccc(SC)cc4C)n3C)ccc2c1`, 335 nM.
Consider `COc1ccc2cc(-c3nc(-c4ccc([S+](C)[O-])cc4C)[nH]c3-c3ccncc3)ccc2c1` (stereo not given), for which the IC50 against Angiopoietin-1 receptor [1] came out at 36 nM.
Still for that read-out and setting: the same measure for `COc1ccc2cc(-c3c(-c4ccncc4)nc(-c4ccc(S(C)(=O)=O)cc4C)n3C)ccc2c1`: 114 nM.
Take `COc1ccc2cc(-c3c(-c4ccncc4)nc(-c4ccc([S+](C)[O-])cc4C)n3C)ccc2c1` (stereo not given): the inhibition in vivo at 25 mg/kg with Mus musculus [3] is 35%. The inhibition in vivo at 50 mg/kg with Mus musculus [4] amounted to 80%. Also, the IC50 in experiment [5] was greater than 30000 nM; in experiment [6] it was greater than 30000 nM; at Angiopoietin-1 receptor [1], 12 nM; in experiment [7], greater than 30000 nM; against Insulin receptor, greater than 30000 nM; in experiment [8] it was greater than 30000 nM. The IC50 in [9] is greater than 30000 nM; in experiment [10], greater than 30000 nM; in experiment [11], greater than 30000 nM; in [12] it was 1500 nM; in experiment [13], 9700 nM; in experiment [14], greater than 30000 nM. The IC50 in experiment [15] is greater than 30000 nM; in experiment [16] it was greater than 30000 nM; against MAP kinase p38 it was 4100 nM; in experiment [17], greater than 30000 nM; against TGF-beta receptor type-1, 296 nM; in experiment [18], 550 nM.
Take `COc1ccc2cc(-c3nc(-c4ccccc4C(F)(F)F)[nH]c3-c3ccncc3)ccc2c1`: the IC50 at Angiopoietin-1 receptor [1] worked out at 260 nM.
`COc1ccc2cc(-c3nc(-c4ccc([S@+](C)[O-])cc4C)[nH]c3-c3ccncc3)ccc2c1`: half-maximal inhibition against Angiopoietin-1 receptor [1] (IC50) required 95 nM.
`COc1ccc2cc(-c3[nH]c(-c4ccc(SC)cc4Cl)nc3-c3ccncc3)ccc2c1` yielded an IC50 against Angiopoietin-1 receptor [1] of 1500 nM.
As for `COc1ccc2cc(-c3nc(-c4ccccc4Cl)[nH]c3-c3ccncc3)ccc2c1`, the midpoint of inhibition against Angiopoietin-1 receptor [1], the IC50, lay at 157 nM. This IC50 is about 9.6-fold lower than that of the compound before.
On the same count and under the same terms, the same measure for `CCc1ccccc1-c1nc(-c2ccc3cc(OC)ccc3c2)c(-c2ccncc2)[nH]1`: 346 nM.
On the same count and under the same terms, under `COc1ccc2cc(-c3nc(-c4ccccc4C(C)C)[nH]c3-c3ccncc3)ccc2c1` stands 836 nM.

The record behind these values is ChEMBL document CHEMBL1137478, “Optimization of triarylimidazoles for Tie2: influence of conformation on potency” (Bioorg Med Chem Lett, 2007).
